We go through 10 compounds from ChEMBL document CHEMBL3779802, “Synthesis of hybrid 4-deoxypodophyllotoxin-5-fluorouracil compounds that inhibit cellular migration and induce cell cycle arrest” (Bioorg Med Chem Lett, 2016).

Calls of active or inactive are those of the source. The calls are words filed in the database; no cut-off is given here. Where only a bound is given, the exact number is not on record here.

The IC50 is the concentration that inhibits the measured activity by half. Broadly, the inhibition is the percentage by which the read-out fell short of the control. Read a low inhibition as little suppression.

The subject of assay [1] is A549. Nature of the assay: Cytotoxicity against human A549 cells assessed as growth inhibition after 48 hrs by MTT assay. In kind it is functional, cell-based. The following applies: A549, 48 h. The method, boiled down: (§1)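 MTT assay with 48 h drug exposure on HeLa, A549, HCT-8 and HepG2 tumour cells and normal lung fibroblast WI-38. IC50 reported as the mean of three independent experiments.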
In general terms: Formazan colour is commonly taken as a measure of viable cells.

Assay [2] is described as follows: Cytotoxicity against human WI38 cells assessed as growth inhibition after 48 hrs by MTT assay. In kind it is cell-based. As to conditions: WI-38, 48 h. The method, boiled down: as §1
Assay [3] concerns A549. Nature of the assay: Upregulation of TIMP-1 expression in human A549 cells at 0.1 to 5 uM after 24 hrs by ELISA. In kind it is functional, cell-based. For orientation: In an ELISA, binding on a coated surface is turned into a signal by an enzyme label.
Assay [4] deals with A549. Briefly: Cell cycle arrest in human A549 cells assessed as accumulation at G2/M phase at 0.5 uM after 24 hrs by propidium iodide staining based flow cytometry (reference value: 22.4%). In kind it is functional.
The subject of assay [5] is A549. Nature of the assay: Antimigratory activity in human A549 cells at 1 uM after 12 hrs by crystal violet staining based transwell migration assay. The following applies: A549, 12 h. It is filed as functional. The method, boiled down:
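Transwell migration of A549 cells exposed to vehicle, 0.3 or 1 μM for 12 h. Stained migrated cells imaged at 200× and counted. Inhibition expressed relative to untreated control; mean ± SD of three independent experiments.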

The test system of assay [6] is A549. Nature of the assay: Cell cycle arrest in human A549 cells assessed as accumulation at S phase at 0.5 uM after 24 hrs by propidium iodide staining based flow cytometry (reference value: 19.3%). It is filed as functional. (A flow cytometer gives signals particle by particle.)
Assay [7] concerns A549. Briefly: Downregulation of p-cdc2 expression in human A549 cells at 0.5 to 2 uM after 24 hrs by Western blot analysis. In kind it is functional, cell-based. The method, boiled down: (§2)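 Western blot for cdc2, p-cdc2 and cyclin B1 in A549 cells treated with vehicle, 0.5 or 2 μM for 24 h.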
Assay [8] has as its system A549. Briefly: Cell cycle arrest in human A549 cells assessed as accumulation at G2/M phase at 0.1 uM after 24 hrs by propidium iodide staining based flow cytometry (reference value: 22.4%). In kind it is functional.
Assay [9] deals with A549. Briefly: Downregulation of MMP-9 expression in human A549 cells at 0.5 to 2 uM after 24 hrs by Western blot analysis. In kind it is functional, cell-based.
The test system of assay [10] is A549. Nature of the assay: Downregulation of MMP-9 expression in human A549 cells at 0.1 to 5 uM after 24 hrs by ELISA. In kind it is functional, cell-based. The method, boiled down:
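MMP-9 in A549 cells measured by ELISA after 24 h exposure to 0, 0.1, 0.5, 1.5 or 5.0 μM. Mean ± SD, n = 3.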

Assay [11] deals with A549. Briefly: Cell cycle arrest in human A549 cells assessed as accumulation at G1 phase at 0.1 uM after 24 hrs by propidium iodide staining based flow cytometry (reference value: 58.3%). In kind it is functional.
Assay [12] concerns A549. Nature of the assay: Induction of apoptosis in human A549 cells assessed as nuclear fragmentation at 0.3 to 1 uM after 24 hrs by DAPI staining based fluorescence microscopy. In kind it is functional, cell-based. The method, boiled down: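 A549 cells treated with 0, 0.3 or 1 μM for 24 h, stained with DAPI and viewed by fluorescence microscopy at 200×. Nuclei scored for fragmentation and loss of normal morphology.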

A short description of assay [13]: Cytotoxicity against human HCT8 cells assessed as growth inhibition after 48 hrs by MTT assay. It is filed as functional, cell-based. As to conditions: HCT-8, 48 h. The method, boiled down: as §1
Assay [14] concerns A549. Nature of the assay: Cell cycle arrest in human A549 cells assessed as accumulation at S phase at 0.1 uM after 24 hrs by propidium iodide staining based flow cytometry (reference value: 19.3%). In kind it is functional.
The test system of the next assay is HeLa. Nature of the assay: Cytotoxicity against human HeLa cells assessed as growth inhibition after 48 hrs by MTT assay. In kind it is functional, cell-based. The method, boiled down: as §1
For assay [15], the system named is A549. Nature of the assay: Cell cycle arrest in human A549 cells assessed as decrease in cell level at G1 phase after 24 hrs by propidium iodide staining based flow cytometry. In kind it is functional.
In assay [16] the test system is A549. Nature of the assay: Cell cycle arrest in human A549 cells assessed as accumulation at G1 phase at 0.5 uM after 24 hrs by propidium iodide staining based flow cytometry (reference value: 58.3%). In kind it is functional.
Assay [17] deals with A549. Briefly: Upregulation of TIMP-1 expression in human A549 cells at 0.5 to 2 uM after 24 hrs by Western blot analysis. In kind it is functional, cell-based.
In another assay the test system is HepG2. Nature of the assay: Cytotoxicity against human HepG2 cells assessed as growth inhibition after 48 hrs by MTT assay. It is filed as functional, cell-based. The following applies: HepG2, 48 h. The method, boiled down:
as §1

The subject of assay [18] is A549. Briefly: Upregulation of cyclinB1 expression in human A549 cells at 0.5 to 2 uM after 24 hrs by Western blot analysis. It is filed as functional, cell-based. The method, boiled down:
as §2

For assay [19], the system named is A549. Briefly: Upregulation of cdc2 expression in human A549 cells at 0.5 to 2 uM after 24 hrs by Western blot analysis. It is filed as functional, cell-based. The method, boiled down:
as §2

In assay [20] the test system is A549. Briefly: Cell cycle arrest in human A549 cells assessed as accumulation at G2/M phase after 24 hrs by propidium iodide staining based flow cytometry. It is filed as functional.

For `COc1cc([C@@H]2c3cc4c(cc3C[C@H]3COC(=O)[C@@H]32)OCO4)cc(OC)c1OC(=O)CCC(=O)NCCCCCCNC(=O)Cn1cc(F)c(=O)[nH]c1=O`, the IC50 stood at 0.27 µM with A549 [1]; 114 µM in assay [2]; 1.01 µM in [13]; 4.03 µM in the assay with HeLa; 0.45 µM in the assay with HepG2. In addition, the outcome with A549 [3], in the assay on A549 [7], in the assay on A549 [9], in the assay with A549 [10], in the assay on A549 [12] and in the assay on A549 [17] was Active. In addition, the result in the assay with A549 [18] and in the assay on A549 [19] was Active. The Activity was 64.5% in the assay with A549 [4]; 35.4% in the assay on A549 [6]; 47.2% in the assay with A549 [8]; 7.7% in the assay with A549 [11]; 45.1% in the assay with A549 [14]; “Dose-dependent effect” in the assay with A549 [15]. Also, the values for the Activity in the assay with A549 [16] and in the assay on A549 [20] were 0.1% and “Dose-dependent effect”, respectively. In the assay on A549 [5], the inhibition at 1 µM is 47%.
On to `COc1cc([C@@H]2c3cc4c(cc3C[C@H]3COC(=O)[C@@H]32)OCO4)cc(OC)c1OC(=O)NCCCCNC(=O)Cn1cc(F)c(=O)[nH]c1=O`, for which the IC50 turned out to be 23.9 µM in the assay on A549 [1]; 85.5 µM in assay [2]; 8.53 µM in assay [13]; 9.58 µM in the assay on HeLa; 22.3 µM in the assay with HepG2.
For `COc1cc([C@@H]2c3cc4c(cc3C[C@H]3COC(=O)[C@@H]32)OCO4)cc(OC)c1OC(=O)NCCCNC(=O)Cn1cc(F)c(=O)[nH]c1=O` the same measures were 11.7 µM, 109 µM, 5.26 µM, 15.8 µM and more than 100 µM.
With `COc1cc([C@@H]2c3cc4c(cc3C[C@H]3COC(=O)[C@@H]32)OCO4)cc(OC)c1O` [4'-DEMETHYLDEOXYPODOPHYLLOTOXIN], the IC50 in the assay on A549 [1] came out at 3.9 µM; in [2] it was 78.5 µM; in [13], 9.81 µM; in the assay with HepG2, 16.5 µM.
Take `COc1cc([C@@H]2c3cc4c(cc3C[C@H]3COC(=O)[C@@H]32)OCO4)cc(OC)c1OC(=O)CCC(=O)N1CCN(C(=O)Cn2cc(F)c(=O)[nH]c2=O)CC1`: the IC50 in the assay with A549 [1] was 1.35 µM; in assay [2] it was 112 µM; in assay [13], 9.01 µM; with HeLa, 15 µM; with HepG2 it was 11.5 µM.
`O=c1[nH]cc(F)c(=O)[nH]1` [FLUOROURACIL]: the values for the IC50 (in [2]; in assay [13]; with HepG2) were 38.9 µM, 32.3 µM and 41.6 µM, respectively.
For `COc1cc([C@@H]2c3cc4c(cc3C[C@H]3COC(=O)[C@@H]32)OCO4)cc(OC)c1OC(=O)N1CCN(CCCCn2cc(F)c(=O)[nH]c2=O)CC1`, the concentration for half-maximal inhibition (IC50) in the assay on A549 [1] was 2.14 µM; in [2] it was 104 µM; in assay [13] it was 9.18 µM; with HeLa, 13.2 µM; in the assay on HepG2, 20.2 µM.
In the same order, the values of `COc1cc([C@@H]2c3cc4c(cc3[C@@H](O[C@@H]3O[C@@H]5CO[C@@H](C)O[C@H]5[C@H](O)[C@H]3O)[C@H]3COC(=O)[C@H]23)OCO4)cc(OC)c1O` [ETOPOSIDE] are 23.9 µM, 35.8 µM, 10.9 µM, 12.1 µM and 27.1 µM.
For `COc1cc([C@@H]2c3cc4c(cc3C[C@H]3COC(=O)[C@@H]32)OCO4)cc(OC)c1OC(=O)N1CCN(C(=O)Cn2cc(F)c(=O)[nH]c2=O)CC1` the same measures were 2.41 µM, 121 µM, 17.6 µM, 11.2 µM and 14.3 µM.
In the same order, the values of `COc1cc([C@@H]2c3cc4c(cc3C[C@H]3COC(=O)[C@@H]32)OCO4)cc(OC)c1OC(=O)NCCCCCCNC(=O)Cn1cc(F)c(=O)[nH]c1=O` are 0.14 µM, 87 µM, 2.04 µM, 13.2 µM and 11.7 µM.
